Experimental data from ChEMBL document CHEMBL4118027, “Preussilides A-F, Bicyclic Polyketides from the Endophytic Fungus Preussia similis with Antiproliferative Activity” (J Nat Prod, 2017).
In brackets after ≈: the same amount, converted by molar mass. Activity calls are given as the source filed them. No cut-off for these calls is given here.

Assays:
KB 3-1 = test: Cytotoxicity against human KB3-1 cells assessed as reduction in cell viability after 5 days by MTT assay; format: functional, cell-based; conditions: KB 3-1, 120 h
Procedure, shortened: (§1)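 MTT viability assay run over 5 days on a panel of eight lines (L929, KB3.1, A431, A549, SKOV-3, PC-3, MCF-7, U2OS). IC50 values were derived.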

MCF7 = test: Cytotoxicity against human MCF7 cells assessed as reduction in cell viability after 5 days by MTT assay; format: functional, cell-based; conditions: MCF7, 120 h; procedure, shortened: as §1
Mucor plumbeus = test: Antifungal activity against Mucor plumbeus MUCL 49355 by serial dilution method; format: functional
U2OS [1] = test: Cell cycle arrest in human U2OS cells assessed as accumulation at S phase at 5 ug/ml after 18 hrs by propidium iodide staining based flow cytometry (reference value: 19%); format: functional
Procedure, shortened: (§2)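 U2OS were seeded at 7 × 10^5/well in six-well plates and exposed to 5 or 10 μg/mL for 18 h after spreading, with untreated and DMSO mock controls. Cells were trypsinized, fixed in 2% PFA/PBS, then in ice-cold methanol 30 min. Staining: anti-tubulin/anti-lamin antibodies plus RNase A and propidium iodide. Flow cytometry assigned G1, S, G2-M and sub-G1 by DNA content.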

U2OS [2] = test: Induction of morphological changes in human U2OS cells at 0.25 to 5 ug/ml after 24 hrs by DAPI staining based immunofluorescence microscopic method
U2OS [3] = test: Induction of apoptosis in human U2OS cells assessed as lamin fragmentation up to 10 ug/ml after 18 hrs by flow cytometry; format: functional, cell-based; procedure, shortened: as §2
Lepidium sativum = test: Phytotoxicity against Lepidium sativum assessed as inhibition of seedling germination at 100 ug/disk; format: functional, organism-based
U2OS [4] = test: Induction of morphological changes in human U2OS cells assessed as aberrantly sized cells with abnormal small nuclei formation at 0.25 to 5 ug/ml after 24 hrs by DAPI staining based immunofluorescence microscopic method; format: functional, cell-based
Procedure, shortened: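 U2OS in DMEM (4.5 g/L glucose, 10% FBS), 37 °C, 7% CO2, seeded 3 × 10^4/well on fibronectin-coated coverslips and adhered 16 h. Treated 24 h at 0.25, 0.5, 2.5, 5 or 10 μg/mL (diluted from 1 mg/mL DMSO stock), DMSO control. Fixed in 4% PFA/PBS 20 min; anti-α-tubulin (DM1A), phalloidin-Alexa 488 and DNA stain; immunofluorescence imaging.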

U2OS [5] = test: Cell cycle arrest in human U2OS cells assessed as accumulation at G2/M phase at 5 ug/ml after 18 hrs by propidium iodide staining based flow cytometry (reference value: 24.3%); format: functional; procedure, shortened: as §2
U2OS [6] = test: Cell cycle arrest in human U2OS cells assessed as accumulation at S phase at 10 ug/ml after 18 hrs by propidium iodide staining based flow cytometry (reference value: 19%); format: functional; procedure, shortened: as §2
U2OS [7] = test: Induction of nuclear fragmentation in human U2OS cells at 0.25 to 5 ug/ml after 24 hrs by DAPI staining based immunofluorescence microscopic method; format: functional, cell-based

Work on `CC(=O)CC1=C(C)C=C2C[C@@H](C)C(=O)[C@@H](C)[C@@H]2[C@H]1/C=C(C)/C=C(C)/C=C/C(=O)O` yielded an IC50 (KB 3-1) of 2.5 µM, an IC50 (MCF7) of 7.3 µM and an MIC (Mucor plumbeus) of 37.5 µg/mL (≈ 94.6 µM). The Activity (U2OS [1]) was 17.4%, the Activity (U2OS [2]) was “Active” and the Activity (U2OS [3]) was “Active”. For the same molecule, the Activity (Lepidium sativum) was “inactive”, the Activity (U2OS [4]) was “Active” and the Activity (U2OS [5]) was 19.1%. For the same molecule, the Activity (U2OS [6]) was 9.62% and the Activity (U2OS [7]) was “Active”.
